ChEMBL document CHEMBL4811254, “Beyond Basicity: Discovery of Nonbasic DENV-2 Protease Inhibitors with Potent Activity in Cell Culture” (J Med Chem, 2021)
Activity calls are given as the source filed them.

Experiments:
[1] = target: Prothrombin (Homo sapiens) (UniProt P00734); assay: Inhibition of thrombin in human plasma using Boc-Val-Pro-Arg-AMC as substrate at 25 uM preincubated with enzyme for 15 mins followed by substrate addition and measured for 15 mins by fluorimetric assay; assay type: cell-free; details: time 30.0 min
Trypsin (Homo sapiens) = Trypsin (Homo sapiens) (UniProt P07477+P07478+P35030); assay: Inhibition of trypsin (unknown origin) using Boc-Val-Pro-Arg-AMC as substrate at 50 uM preincubated with enzyme for 15 mins followed by substrate addition and measured for 15 mins by fluorimetric assay; assay type: protein assay; details: time 30.0 min
[2] = target: Genome polyprotein (dengue virus type 2) (UniProt P29990); assay: Inhibition of DENV2 NS2B-NS3 protease expressed in Escherichia coli BL21 lambda(DE3) using FRET substrate preincubated with enzyme for 15 mins in presence of detergent CHAPS followed by substrate addition for 15 mins by fluorescence based analysis; details: time 30.0 min
[3] = Cytotoxicity against human HeLa cells assessed as reduction in cell viability incubated for 24 hrs by CellTiter-Blue assay; assay type: cell-based
Outline: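 Viability by CellTiter-Blue in HeLa or Huh-7 cells exposed to compound dilutions. Plates run in parallel with the reporter assay (HeLa) or the virus titer assay (Huh-7).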

[4] = target: Genome polyprotein (dengue virus type 2) (UniProt P29990); assay: Inhibition of NS2B-NS3 protease in DENV2proHeLa system assessed as inhibition of luciferase signal at 12.5 uM incubated for 24 hrs by luciferase reporter gene assay; assay type: cell-based; details: HeLa
Outline: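 Stable DENV2proHeLa cells seeded at 2 × 10⁴/well and dosed immediately, then incubated 24 h at 37 °C. Cells lysed 15 min at room temperature. Luciferase read with coelenterazine (2.75 μM in PBS) injection, luminescence 5 s. Triplicates; percent inhibition calculated relative to untreated control; background from cell-free wells.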

Genome polyprotein = Genome polyprotein (dengue virus type 2, UniProt P29990); assay: Inhibition of NS2B-NS3 protease in DENV2proHeLa system assessed as inhibition of luciferase signal incubated for 24 hrs by luciferase reporter gene assay; assay type: cell-based, HeLa
Outline: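 HeLa cells stably carrying the reporter system, 2 × 10⁴ per well, given inhibitor at seeding and held 24 h at 37 °C. Cells lysed 15 min at room temperature. Luciferase read for 5 s after injecting coelenterazine (2.75 μM in PBS). Triplicate wells per concentration; percent inhibition taken against untreated cells. EC50/EC90 from 4-parameter dose-response fit, background from cell-free wells subtracted.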

Compound	inhibition [1]	inhibition (Trypsin (Homo sapiens))	inhibition [2]	CC50 at 24 h [3] [µM]	inhibition [4] [%]	EC50 (Genome polyprotein) [µM]
CCCCCC(=O)N[C@H](C(=O)NCc1ccc(C(=O)NN)cc1)c1ccc(OCc2ccccc2)cc1	inactive	inactive	Active			
CCCC[C@H](NC(C)=O)C(=O)N[C@H](C(=O)NCc1ccc(C(N)=O)cc1)c1ccc(OCc2ccccc2)cc1	inactive	inactive	Active	> 50	16	
CCCCCCC(=O)N[C@H](C(=O)NCc1ccc(C(N)=O)cc1)c1ccc(OCc2ccccc2)cc1	inactive	inactive	Active	> 50	52	7.9
CCCCCCN[C@H](C(=O)NCc1ccc(C(N)=O)cc1)c1ccc(OCc2ccccc2)cc1	inactive	inactive	Active	> 50	19	
CCCCCC(=O)N[C@H](C(=O)NNc1ccc(C(N)=O)cc1)c1ccc(OCc2ccccc2)cc1	inactive	inactive	Active	> 25	60	8.7
CCCCCC(=O)N[C@H](C(=O)N1CCC(C(=O)Nc2ccccc2)CC1)c1ccc(OCc2ccccc2)cc1	inactive	inactive	Active	> 50	35	20
NC(=O)c1cccc(NC(=O)[C@@H](NC(=O)c2ccc3c(c2)OCCO3)c2ccc(OCc3ccccc3)cc2)c1	inactive	inactive	Active	> 100	69	5.4
CCCCCC(=O)N[C@H](C(=O)NCc1ccc(C(N)=O)cc1)c1ccc(OCc2ccc(C(C)(C)C)cc2)cc1	inactive	inactive	Active	> 12.5	< 10	
NC(=O)c1ccc(CNC(=O)[C@@H](NC(=O)Cc2ccc(-c3ccccc3)cc2)c2ccc(OCc3ccccc3)cc2)cc1	inactive	inactive	Active	> 50	25	
Cc1ccc(C)c(OCCCC(C)(C)C(=O)N[C@H](C(=O)Nc2cccc(C(N)=O)c2)c2ccc(OCc3ccccc3)cc2)c1	inactive	inactive		> 25	82	1.7
CCCCCC(=O)N[C@H](C(=O)Nc1cccc(C(N)=O)c1)c1ccc(OCc2ccccc2)cc1	inactive	inactive	Active	> 50	76	4.6
NC(=O)c1cccc(NC(=O)[C@@H](NC(=O)c2ccc(Oc3cccc(Cl)c3)cc2)c2ccc(OCc3ccccc3)cc2)c1	inactive	inactive		> 100	87	1
NC(=O)c1ccc(CNC(=O)[C@@H](NC(=O)c2cccs2)c2ccc(OCc3ccccc3)cc2)cc1	inactive	inactive		> 50	72	8.4
NC(=O)c1cccc(NC(=O)[C@@H](NC(=O)c2ccc3ccccc3c2)c2ccc(OCc3ccccc3)cc2)c1	inactive	inactive		> 100	71	4.5
CCCCCC(=O)N[C@H](C(=O)NCc1ccc(NC(C)=O)cc1)c1ccc(OCc2ccccc2)cc1	inactive	inactive		> 100	55	14
NC(=O)c1cccc(NC(=O)[C@@H](NC(=O)c2cccc(C(=O)N3CCOCC3)c2)c2ccc(OCc3ccccc3)cc2)c1	inactive	inactive		> 100	35	23
CCCCCC(=O)N[C@H](C(=O)NCc1ccc(OC)cc1)c1ccc(OCc2ccccc2)cc1	inactive	inactive		> 50	35	28

Compound	inhibition [1]	inhibition (Trypsin (Homo sapiens))	inhibition [2]	CC50 at 24 h [3] [µM]	inhibition [4] [%]	EC50 (Genome polyprotein) [µM]
CCCCCC(=O)N[C@H](C(=O)NCc1ccc(C(N)=O)cc1)c1ccc(OCc2ccc(C(F)(F)F)cc2)cc1	inactive	inactive		> 100	53	9.8
CCCCCC(=O)N[C@H](C(=O)Nc1ccc(CO)cc1)c1ccc(OCc2ccccc2)cc1	inactive	inactive		> 50	48	18
NC(=O)c1cccc(NC(=O)[C@@H](NC(=O)c2ccc(-c3ccccc3)cc2)c2ccc(OCc3ccccc3)cc2)c1	inactive	inactive		> 100	79	1.7
CCCCC(=O)N[C@H](C(=O)NCc1ccc(C(N)=O)cc1)c1ccc(OCc2ccccc2)cc1	inactive	inactive		> 100	38	14
CCCCCC(=O)N[C@H](C(=O)NCc1ccc(C(N)=O)cc1)c1ccc(OCc2cccc(OC)c2)cc1	inactive	inactive	Active	> 100	61	7.3
CCCCCC(=O)N[C@H](C(=O)Nc1cccc(C(N)=O)c1)c1ccc(OCc2c(Cl)cccc2Cl)cc1	inactive	inactive	Active	> 50	65	2.4
CCCCCC(=O)N[C@@H](C(=O)NCc1ccc(C(N)=O)cc1)c1ccc(OCc2ccc(Cl)c(Cl)c2)cc1	inactive	inactive	Active	> 50	19	
NC(=O)c1ccc(CNC(=O)[C@@H](NC(=O)CCc2ccccc2)c2ccc(OCc3ccccc3)cc2)cc1	inactive	inactive		> 50	57	12
CCCCCC(=O)N[C@H](C(=O)N1CCCCC1)c1ccc(OCc2ccccc2)cc1	inactive	inactive		29	58	13
NC(=O)c1cccc(NC(=O)[C@@H](NC(=O)c2ccc(Oc3ccccc3)cc2)c2ccc(Oc3ccccc3)cc2)c1	inactive	inactive		> 50	73	2.9
NC(=O)c1cccc(NC(=O)[C@@H](NC(=O)c2cccc(Oc3ccccc3)c2)c2ccc(OCc3ccccc3)cc2)c1	inactive	inactive	Active	> 100	84	1.7
CCCCCC(=O)N[C@H](C(=O)NCc1ccc(C(N)=O)cc1)c1ccc(OCc2ccc(O)cc2)cc1	inactive	inactive	Active	> 50	43	
COc1cccc(COc2ccc([C@H](NC(=O)c3ccc(C(=O)c4ccccc4)cc3)C(=O)Nc3cccc(C(N)=O)c3)cc2)c1	inactive	inactive	Active	> 100	79	1.2
CCCCCC(=O)N[C@H](C(=O)NCCc1ccc(C(N)=O)cc1)c1ccc(OCc2ccccc2)cc1	inactive	inactive		> 100	62	7.7
CCCCCC(=O)N[C@H](C(=O)NCCc1ccc(O)cc1)c1ccc(OCc2ccccc2)cc1	inactive	inactive		> 25	58	10
CCCCCCCC(=O)N[C@H](C(=O)Nc1cccc(C(N)=O)c1)c1ccc(OCc2ccccc2)cc1	inactive	inactive		> 12.5	66	2.2
NC(=O)c1cccc(NC(=O)[C@@H](NC(=O)c2ccc(Oc3ccccc3)cc2)c2ccc(OCc3c(Cl)cccc3Cl)cc2)c1	inactive	inactive	Active	> 50	71	2.2
